Assay results collected from several papers.
Compare with care: the assays were run in different laboratories.
MTNR1B: Melatonin receptor type 1B (MTNR1B, Homo sapiens, UniProt P49286)
CDK7 with cyclin H: Cyclin-dependent kinase 7, with cyclin H (CDK7, Homo sapiens, UniProt P50613)
BAZ1A: Bromodomain adjacent to zinc finger domain protein 1A (BAZ1A, Homo sapiens, UniProt Q9NRL2)

| Structure (SMILES) | target | test | test system | conditions | measurement | result |
| --- | --- | --- | --- | --- | --- | --- |
| COc1ccc2ncn(CCNC(C)=O)c2c1 | MTNR1B | β-arrestin recruitment, agonist | MT2 |  | Emax | 75% |
| CN(C)C1CCN(CC#Cc2nn(C3CCCC3)c3nc(NCc4ccccc4)ncc23)C1 (stereo not shown) | Death-associated protein kinase 1 (DAPK1, Homo sapiens, UniProt P53355) | enzyme activity, inhibitor, FRET |  | 10 µM | inhibition | 7% |
| COCC(CNC(C)=O)c1cccc2ccc(OC)cc12 (stereo not shown) | MTNR1B | cAMP, agonist, TR-FRET | CHO-K1 | 20 min | Emax | 67% |
| CC/C(=C(/CC)c1ccc(O)cc1)c1ccc(O)cc1 | CDK7 with cyclin H | enzyme activity, inhibitor, ADP detection |  | 10 µM | inhibition | 14.7% |
| Cc1cc2c(cc1N1C(=O)c3cccc4c(Cl)ccc(c34)C1=O)n(C)c(=O)n2C | BAZ1A | thermal stability, DSF |  | 10 µM | ΔTm | -1 °C |
| CCc1ccc2scc(CCNC(C)=O)c2c1 | MTNR1B | cAMP, agonist, TR-FRET | CHO-K1 | 20 min | Emax | 75% |
| Nc1ncnc2occ(-c3ccc(NC(=O)Nc4cc(C(F)(F)F)ccc4F)cc3)c12 | Serine/threonine-protein kinase RIO3 (RIOK3, Homo sapiens, UniProt O14730) | cell-free assay, inhibitor |  | 20 µM | remaining signal | 89% |
| C=C1CC[C@@H]2[C@](C)(CO)[C@H](O)CC[C@@]2(C)[C@@H]1C/C=C1/C(=O)OC[C@H]1O | CDK7 with cyclin H | enzyme activity, inhibitor, ADP detection |  | 10 µM | inhibition | 34.6% |
| COc1cc2c(CCNC(C)=O)c[nH]c2cc1I | MTNR1B | β-arrestin recruitment, agonist | MT2 | 90 min | Emax | 101% |
| O=c1cc(CO)occ1O | CDK7 with cyclin H | enzyme activity, inhibitor, ADP detection |  | 10 µM | inhibition | 21.3% |
| COc1cc2c(NC3CCN(C(C)C)CC3)nc(C3CCCCC3)nc2cc1OCCCN1CCCC1 | Histone-lysine N-methyltransferase EHMT2 (EHMT2, Homo sapiens, UniProt Q96KQ7) | thermal stability, DSF |  | 100 µM | ΔTm | 4 °C |
| COc1cc(/C=C/C(=O)O)ccc1O | CDK7 with cyclin H | enzyme activity, inhibitor, ADP detection |  | 10 µM | inhibition | -9.7% |
| Cc1cnc(Nc2ccc(OCCN3CCCC3)cc2)nc1Nc1cccc(S(=O)(=O)NC(C)(C)C)c1 | BAZ1A | thermal stability, DSF |  | 10 µM | ΔTm | 0.23 °C |
